Experimental data from PMC3609526 (Diabetes Care, 2013).

Test: Euglycemic clamp study: pharmacodynamics by glucose infusion rate
Format: in vivo, human (type 1 diabetic patients)
Details: for GIR tmax50 (time to reach 50% of maximum GIR) / GIR tmax (time to reach maximum GIR): euglycemic clamp, 12 patients, mean ± SD
How it was run: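 Crossover design with a 5–21 d washout, in fasting C-peptide-negative patients. During a 3–7 h run-in, IV human insulin/glucose held plasma glucose at 5.5 ± 1.1 mmol/L, with insulin tapered off over the last hour. At time 0, a fast-acting insulin analogue was injected into abdominal s.c. fat. Variable 10% glucose then ran for 8 h. Arterialized venous glucose (arm warmed at 55°C) was measured every 5–10 min in duplicate, and GIR AUC was calculated.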

[1] = 9 × 2 IU dispersed s.c. boluses

insulin aspart
GIR tmax50 (time to reach 50% of maximum GIR) (1 × 18 IU single s.c. bolus): 49 ± 16 min | GIR tmax (time to reach maximum GIR) (1 × 18 IU single s.c. bolus): 127 ± 93 min | GIR tmax50 (time to reach 50% of maximum GIR) [1]: 38 ± 9 min | GIR tmax (time to reach maximum GIR) [1]: 68 ± 33 min | shortening of time to reach maximum GIR (9 × 2 IU vs. 1 × 18 IU): ~50%
